# Bioassay records (PubChem)
# Rows were chosen to be rich in hits. Some 2.5% of all compounds tested hit in one or more screens of this group.
# FN deposit inh: fibronectin deposition inhibition; inhibition, % at 12.6 µM; AH1F fibroblasts, Alexa488-fibronectin deposition fluorescence, overnight; AID 743247; 350,000 tested, 0.086% active;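 active means mean inhibition across replicates of 30% or more, regardless of how many single replicates reach that level; inconclusive means mean under 30% yet at least half of replicates reach 30%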;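 further: positive control wells lacked labelled fibronectin entirely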
#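 Assay system: AH1F fibroblasts / Quantity: 10000 cells per well / Medium: DMEM plus 2% serum, read in PBS / Reagent: labelled fibronectin 24 nM / Dosing: single dose, pinned / Times: 1 h cell attachment, overnight exposure to compound and label / Signal: fluorescence, ex 485 nm, em 525 nm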
# EWS-Fli inh: EWS/Fli transcriptional activity inhibition | A673 NR0B1-luciferase reporter, viability-normalised | inhibition, % at 12.6 µM | 350,000 tested, 0.67% active | AID 651661;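 active means mean inhibition of at least 50% after viability correction, with every replicate also passing that limit; inconclusive means mean reaches 50% but only one of two replicates passes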;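 further: firefly luciferase signal divided by Alamar Blue viability fluorescence both relative to DMSO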
# Env fusion inh: inhibitors of HIV Env-mediated cell fusion. 360,000 tested, 1.1% active. HeLa-JRFL Env/CEM21 cell fusion, luciferase. inhibition, % at 12.3 µM. AID 651610;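 active means mean replicate inhibition score of at least 50 and every replicate individually at or above 50; inconclusive means only one of the two criteria met; inactive means mean below 50 and not all replicates reaching 50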;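 further: 0% = plate neutral controls and 100% = maraviroc near 300 nM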
# MLL AF4-AF9 inh: MLL-AF4/AF9 protein interaction inhibition. P42568. AlphaScreen, biotin-AF4 peptide binding to FLAG-AF9. inhibition, % at 10 µM. 350,000 tested, 0.47% active;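 active means every replicate reaching a set inhibition limit, whatever the replicate mean, cut at about 25% in these data; inconclusive means mean inhibition reaches that limit but some replicates miss it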;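 further: 0% = plate neutral control median and 100% = total signal loss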
# Target sequence (P42568 whole entry, looked up): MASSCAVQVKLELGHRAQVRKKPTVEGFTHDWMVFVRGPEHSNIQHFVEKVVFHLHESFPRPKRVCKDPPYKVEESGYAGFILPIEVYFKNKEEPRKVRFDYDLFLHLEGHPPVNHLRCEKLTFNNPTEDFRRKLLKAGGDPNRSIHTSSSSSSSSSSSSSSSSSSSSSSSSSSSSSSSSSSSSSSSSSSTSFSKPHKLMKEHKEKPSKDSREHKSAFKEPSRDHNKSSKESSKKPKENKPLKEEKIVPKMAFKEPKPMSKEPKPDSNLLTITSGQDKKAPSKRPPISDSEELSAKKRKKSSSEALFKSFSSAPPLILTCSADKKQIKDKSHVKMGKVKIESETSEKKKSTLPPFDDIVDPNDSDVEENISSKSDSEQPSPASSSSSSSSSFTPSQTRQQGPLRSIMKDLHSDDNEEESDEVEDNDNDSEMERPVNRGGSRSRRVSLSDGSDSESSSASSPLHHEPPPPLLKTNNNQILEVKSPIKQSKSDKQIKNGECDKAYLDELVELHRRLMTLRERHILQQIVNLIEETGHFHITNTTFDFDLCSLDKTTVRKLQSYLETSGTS
# PAX8 inh HTS: lowers PAX8-driven luciferase in RMG-I cells; RMG-I TPO-luciferase reporter, SteadyGlo, 24 h; inhibition, % at 12.6 µM; 360,000 tested, 1.2% active; AID 652154;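 active means mean replicate inhibition at least 60% with every replicate also reaching 60%; inconclusive means only one of the two criteria is met; inactive means mean below 60% and not all replicates reaching 60%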;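 further: luciferase light reporting Pax8 driven TPO promoter activity; plate controls were median of neutral control wells for no effect and mitoxantrone controls for full effect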
# N-glyco inh: blocks N-linked glycosylation in D54 reporter cells | reporter increase, % at 12.5 µM | 360,000 tested, 0.23% active | D54 ERlucT glycosylation luciferase reporter, 24 h; percent of 100 nM tunicamycin response;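 active means mean luciferase reporter signal, scaled so untreated is 0 and the glycosylation-blocking control 100, at or above a set limit in every replicate; inconclusive means mean reaches the limit but not every replicate does; inactive means mean below the limit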;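 further: luciferase carries N-glycosylation sites so blocking glycosylation raises the light; 0% = median of neutral control wells and 100% = median of 100 nM tunicamycin wells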
# * = called active by the depositor; u = inconclusive; x = no result shown; [ ] = dose if it differs, or a comment.
SMILES,FN deposit inh,EWS-Fli inh,Env fusion inh,MLL AF4-AF9 inh,PAX8 inh HTS,N-glyco inh
C[C@@H]1COCn2nncc2CC[C@H](Cc2ccccc2)C(=O)N1,-10,x,x,x,x,x
COc1ccc2c3c([nH]c2c1)[C@@H](CO)N(Cc1ccccc1)CC31CN(S(C)(=O)=O)C1,x,4,x,-1,x,x
Cc1oc(-c2ccccc2F)nc1CS(=O)(=O)CC(=O)N1CCc2ccccc21,-3,12,22,0,13,1
CCO[C@H]1OC(C(=O)NCc2nc3ccccc3[nH]2)=C[C@@H](c2ccccc2)[C@@H]1CCCO,7,4,-16,1,-16,3
O=C(C[C@H]1CC[C@H]2[C@@H](COC[C@H](O)CN2Cc2cc(F)ccc2F)O1)N[C@H]1CCN(Cc2ccccc2)C1,5,5,11[16.7 µM],14,4,x
Cc1ccc(NC(=O)CNc2ccc(Cl)c(Cl)c2)cc1S(=O)(=O)N(C)C,x,-2,20,2,6,-2
COC(=O)c1c(NC(=O)/C=C/C(=O)O)sc(Cc2ccccc2)c1C,x,x,x,x,x,-3
O=C(/C=C/c1ccccc1[N+](=O)[O-])c1ccccc1Br,-23,54*,3,9,78*,11
C[C@@H]1CN([C@@H](C)CO)S(=O)(=O)c2ccc(-c3ccc(F)cc3)cc2O[C@H]1CN(C)C(=O)C1CCCCC1,-7,27,67*[16.7 µM],2,x,x
C#CCOCCOCCOCCNc1nc(N2CCN(C(=O)[C@H]([C@@H](C)CC)n3cc([C@@H](N)CC(C)C)nn3)CC2)nc(N2CCN(C(=O)[C@H](Cc3ccc(O)cc3)n3cc([C@@H](N)CC(C)C)nn3)CC2)n1,1,10,-44,28*,-31,x
Cc1ccc(C(=O)NNC(=O)CCCN2C(=O)/C(=C/c3ccccc3Cl)SC2=S)cc1,0,31,-11,x,19,1
O=C1CCCC2=C1C(c1ccco1)Nc1ccc(C(=O)c3ccccc3)cc1N2 (stereo not drawn),x,x,x,x,x,17
COc1ccc(-c2cnc3c(NC=O)cc(-c4cccc(NS(C)(=O)=O)c4)cn23)cc1OC,19,48,-110,-1,112*,5
CN(C)c1ccc(/C=C(\C#N)c2ccccc2)cc1,x,x,x,x,x,-8
C[C@@H]1CCCCO[C@@H](CN(C)S(=O)(=O)c2ccccc2)[C@H](C)CN([C@H](C)CO)C(=O)c2cc(NC(=O)Cc3ccccc3)ccc2O1,-2,5,-73[16.7 µM],0,-15,x
CCCCCOc1ccc(NC(=O)C(=O)NCCCn2ccnc2)cc1,-4,x,-254,x,77*,-4
Cc1cc(NC(=O)C2CC(=O)N(c3cccc(C)c3C)C2)no1 (stereo not drawn),5,0,-26,44*,2,1
CCc1ccccc1NC(=O)CN(C)C(=O)Cn1cnc2ccc(Cl)cc2c1=O,3,-2,x,-4,-1,-1
C[C@@H]1CCCCO[C@@H](CN(C)Cc2ccc(C(F)(F)F)cc2)[C@@H](C)CN([C@H](C)CO)C(=O)c2cc(NS(=O)(=O)c3cccs3)ccc2O1,x,-2,-23[16.7 µM],0,38,x
O=c1oc2ccccc2c(O)c1CN1CCCCC1,5,x,-25,x,x,1
CCC1=NN(C(=O)c2ccc(Br)cc2)C(O)(c2ccccc2)C1 (stereo not drawn),0,-3,-6,1,10,-1
C[C@@H]1CN([C@@H](C)CO)C(=O)c2cc(NS(=O)(=O)c3ccc(F)cc3)ccc2O[C@@H](C)CCCCO[C@H]1CN(C)Cc1ccc(C(F)(F)F)cc1,-5,27,24[16.7 µM],-2,97*,x
C[C@@H]1CCCCO[C@@H](CN(C)Cc2ccc(C(=O)Nc3ccccc3N)cc2)[C@@H](C)CN([C@H](C)CO)C(=O)c2cc(NC(=O)Nc3ccc4c(c3)OCO4)ccc2O1,x,31,3[16.7 µM],x,1,x
COc1ccc2c3c(n(C)c2c1)[C@@H](CO)NCC31CCN(Cc2cc(F)ccc2F)CC1,0,-2,x,32*,28,x
CC1=Nc2cc(C(=O)NCCCOC(C)C)ccc2Sc2ccccc21,-4,45,-1,3,16,12
SMILES,FN deposit inh,EWS-Fli inh,Env fusion inh,MLL AF4-AF9 inh,PAX8 inh HTS,N-glyco inh
Cc1ncoc1C(=O)NC1CCCc2c1cnn2-c1ccc(C(C)(C)C)cc1 (stereo not drawn),-4,28,56*,2,21,-5
CCOC(=O)c1c(N)c2cc([N+](=O)[O-])ccc2n1C,3,5,17,-2,-11,0
C[C@@H]1CN([C@H](C)CO)C(=O)c2cc(NC(=O)CCC(F)(F)F)ccc2O[C@@H](C)CCCCO[C@@H]1CN(C)Cc1ccc(C(F)(F)F)cc1,x,-3,18[16.7 µM],1,83*,x
Cc1ccc(/C=C/C(=O)c2ccc([N+](=O)[O-])o2)cc1,4,64*,-432,-2,27,x
Cc1ccc(S(=O)(=O)N(C)C[C@@H]2OCCCC[C@H](C)Oc3ccc(NC(=O)C4CCCCC4)cc3C(=O)N([C@H](C)CO)C[C@H]2C)cc1,x,15,33[16.7 µM],x,21,x
O=C(CSc1nc(-c2ccccc2)cc(C(F)(F)F)n1)NCc1cccs1,3,x,x,x,1,-4
Cc1cccc(C)c1NC(=O)c1nc(S(=O)(=O)Cc2ccccc2)ncc1Cl,4,73*,-86,-2,28,-18
COc1cccc(/C=N/Nc2ncnc3scc(-c4ccccc4)c23)c1O,3,x,41,x,76*,-13
C[C@@H]1CCCCO[C@H](CN(C)C(=O)CCCN(C)C)[C@@H](C)CN([C@@H](C)CO)C(=O)c2cc(N(C)C)ccc2O1,x,-3,8[16.7 µM],-2,2,x
CC(=O)Nc1cccc(-c2ccnc3c2CC(C)(C(=O)NCCC(F)(F)F)O3)c1 (stereo not drawn),20,33,-13,-1,16,25*
COc1ccc(-n2ncc3c(N(C)C4CCCCC4)ncnc32)cc1,-5,78*,-30,-6,-34,-19
C[C@H](CO)N1C[C@H](C)[C@@H](CN(C)C(=O)Nc2cccc(C(F)(F)F)c2)OCc2ccccc2-c2ccccc2C1=O,1,7,58*[16.7 µM],-2,-35,x
CCCN(CCC)S(=O)(=O)c1ccc(Cl)c([N+](=O)[O-])c1,8,54*,3,6,-5,-1
Cc1cc(C)n2nc(C)c(-c3ccccc3)c2n1,-5,8,-57,-6,3,2
C[C@@H]1CCCCO[C@@H](CN(C)Cc2ccc(C(F)(F)F)cc2)[C@H](C)CN([C@@H](C)CO)C(=O)c2cc(NC(=O)Nc3ccc4c(c3)OCO4)ccc2O1,x,-3,55*[16.7 µM],4,72*,x
C[C@H]1CN([C@@H](C)CO)C(=O)Cc2cc(NS(=O)(=O)c3ccc(Cl)cc3)ccc2O[C@H]1CN(C)Cc1ccc(-c2ccccc2)cc1,x,2,-5[16.7 µM],x,-7,x
CCOc1ccc(C(CC(=O)O)NC(=O)C2c3ccccc3Oc3ccccc32)cc1 (stereo not drawn),0,1,-10,-1,9,1
C[C@@H]1CCCCO[C@H](CN(C)CC2CC2)[C@H](C)CN([C@@H](C)CO)C(=O)c2cc(NC(=O)Nc3ccc4c(c3)OCO4)ccc2O1,0,x,-13[16.7 µM],34*,13,x
O=C(Nc1nccs1)[C@H]1[C@H](CO)[C@H]2Cn3c(ccc(-c4cccnc4)c3=O)[C@H]2N1CC1CC1,x,-11,x,-2,-28,x
CCN(C[C@H]1N[C@@](CC)(C(=O)OC)[C@H]2C(=O)N(Cc3ccccc3)C(=O)[C@@H]12)S(=O)(=O)c1ccc(C(C)(C)C)cc1,4,18,58*,-5,1,-8
N=c1c2c(n(Cc3ccc(Cl)c(Cl)c3)c3c1CCC3)CCCC2,x,x,x,x,x,18
